Assay: Lipophilicity, modified shake flask octanol-water partition
Type: physicochemical
Conditions: chloride salts, 50 µM, 1-octanol/water, room temperature
Summary of the method: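 1-Octanol and water were mutually pre-saturated by shaking for 24 h at room temperature. Test compound at 50 µM in water-saturated octanol was mixed with an equal volume of octanol-saturated water, hand-shaken 200 times and centrifuged (11,000 rpm, 2 min). Each layer was quantified by absorbance against standard curves.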

Octanol-water partition coefficient (log Po/w): < −3
SMILES: [Cl][Ru][Cl].c1ccc(-c2ccccn2)nc1.c1ccc(-c2ccccn2)nc1.c1ccc(-c2ccccn2)nc1 [[Ru(bpy)3]Cl2, reference compound]

— PMC6699892 (Inorganic chemistry, 2019)
